EBI2 block: blocks human EBI2 receptor beta-arrestin signaling. AID 651636. 360,000 tested, 0.81% active. inhibition, % at 5 µM. EBI2 beta-arrestin recruitment, luminescence, 7a,25-OHC stimulated; in the data active = inhibition above about 38%;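 note: enzyme fragment complementation signal reports receptor beta-arrestin coupling in cells; 0% = agonist plus DMSO wells and 100% = wells without agonist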
Target sequence (P32249 whole entry, looked up, the tested form may be a part): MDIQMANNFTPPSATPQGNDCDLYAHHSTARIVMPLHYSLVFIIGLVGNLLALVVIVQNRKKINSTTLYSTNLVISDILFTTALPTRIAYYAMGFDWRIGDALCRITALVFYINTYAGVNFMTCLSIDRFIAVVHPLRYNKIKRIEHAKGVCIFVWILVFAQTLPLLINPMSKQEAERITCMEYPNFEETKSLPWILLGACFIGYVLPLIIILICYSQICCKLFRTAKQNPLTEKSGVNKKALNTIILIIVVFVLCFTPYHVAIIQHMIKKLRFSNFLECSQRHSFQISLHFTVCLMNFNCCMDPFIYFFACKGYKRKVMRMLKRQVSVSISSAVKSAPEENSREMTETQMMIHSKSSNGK
SENP1 inh: blocks the human SENP1 SUMO protease catalytic domain; recombinant SENP1 catalytic domain, CyPet-SUMO1-YPet FRET cleavage; inhibition, % at 10 µM; 360,000 tested, 0.21% active; Q9P0U3;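 active = inhibition at least 30% at 10 µM, raw YFP signal under a set limit, fluorescence ratio 0.5 to 1.5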;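 note: 0% = enzyme with DMSO and 100% = no enzyme wells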
Target sequence (Q9P0U3 419-644 limits assumed): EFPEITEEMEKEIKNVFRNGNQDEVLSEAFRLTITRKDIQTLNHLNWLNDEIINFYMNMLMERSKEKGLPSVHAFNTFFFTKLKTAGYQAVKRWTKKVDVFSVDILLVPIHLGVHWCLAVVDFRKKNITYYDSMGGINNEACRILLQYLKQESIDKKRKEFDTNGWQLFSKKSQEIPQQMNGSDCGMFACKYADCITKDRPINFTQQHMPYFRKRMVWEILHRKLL
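Material – human SENP1 catalytic domain · Input – SENP1 enzyme, 20 pM final · Compound dosing – single concentration of 10 µM compound, 0.5% DMSO final · Timing – enzyme reaction for 50 min at room temperature, dark · Measured by – FRET fluorescence in CFP and YFP emission channels · Control set – no-enzyme wells low, DMSO-plus-enzyme wells high control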
NR3A LBD binder: modulates the human NR3A ligand-binding domain | NR3A LBD differential scanning fluorimetry, Tm shift; 0% = protein alone, 100% = glycine-bound protein | Tm shift relative to glycine control, % at 25 µM | 340,000 tested, 2.5% active;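 active = melting temperature shift of at least 10% of the positive control shift, at one fixed dose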
MPTP inh: permeability transition pore inhibition | isolated mouse mitochondria, Ca2+ swelling absorbance, 30 min | 360,000 tested, 1.4% active | inhibition, % at 10 µM;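 active = inhibition of 50% or more, scaled per plate between neutral and stimulator controls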;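 note: 0% = DMSO wells given calcium and 100% = 1 mM EGTA wells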
* marks the source's active call; other numbers are inactive results; / = not tested or not shown. Rows were chosen to be rich in hits. Some 4.4% of all compounds tested hit in one or more screens of this group.

SMILES	EBI2 block	SENP1 inh	NR3A LBD binder	MPTP inh
Cc1cc(S(=O)(=O)NCc2ccccc2)ccc1OCC(=O)Nc1cccc([N+](=O)[O-])c1	16	0	11*	25
Cc1ccc([C@@H]2[C@@H]3C(=O)N(c4ccccc4)C(=O)[C@@H]3[C@]3(Cc4ccccc4)C(=O)N(CC4CC4)CC(=O)N23)o1	2	-4	18*	1
CN(CCc1ccccc1)C(=O)c1ccc(NC(=O)Cc2ccc(NC(=O)C3CCCN(C(=O)C4CCC4)C3)cc2)cc1 (stereo unspecified)	-2	1	-1	6
O=C(OC1CCOC1=O)c1ccc(CO)cc1 (stereo unspecified)	-3	1	0	-2
COc1ccc(C(=O)CC(Nc2ccc([N+](=O)[O-])cc2)c2ccc(Cl)cc2)cc1 (stereo unspecified)	43	-3	11*	28
Cc1ccnc(NC(=O)CNC(=O)c2sc3ccccc3c2Cl)c1	-3	-10	2	-2
Fc1cccc(Nc2ncnc3sc4c(c23)CCC4)c1	-18	0	13*	0
CCN(CC(=O)Nc1ccc(NC(C)=O)cc1)C(=O)/C=C/c1ccc2c(c1)OCO2	-3	-1	31*	-2
CSc1ccc(S(=O)(=O)Nc2ccc(S(=O)(=O)Nc3ccc(C)cc3)cc2)cc1	4	0	25*	1
O=C(NNC(=O)c1ccc(NC(=O)c2ccccc2)cc1)c1ccccc1	-9	2	3	0
N#CCC(=O)Nc1ccc(C(=O)NNC(=S)NC2CCCCC2)cc1	2	1	29*	-1
CCOC(=O)Nc1ccc2c(CN(C)Cc3ccc(F)cc3)cc(=O)oc2c1	25	-6	14*	1
N#Cc1cc(-c2ccccc2)oc1/N=C/c1ccccc1O	-13	-1	18*	0
Cc1cc(=O)oc2cc(OCc3ccc(S(=O)(=O)N4CCOCC4)cc3)ccc12	-2	5	18*	0
COc1ccc(CN(C)C(=O)[C@H]2O[C@@H](n3ccc(=O)[nH]c3=O)[C@H](O)[C@@H]2O)cc1OC	-4	-1	/	-1
CC(=O)Nc1ccc(C(=O)N2CCN(S(=O)(=O)c3ccc4c(c3)OCCCO4)CC2)cc1	-15	-1	2	0
COc1ccc(NC(=O)[C@@H](NS(=O)(=O)c2cccc(Cl)c2)C(C)C)cc1S(=O)(=O)N1CCOCC1	3	0	0	0
COc1ccccc1CN=Cc1[nH]c2ccc(Br)c(Cl)c2c1O	15	-43	-1	1
O=C(N/N=C/c1cc2c(cc1Br)OCO2)c1ccccn1	-44	2	-1	1
N#C/C(=C\c1ccccc1[N+](=O)[O-])c1nc(C2CC2)cs1	-8	1	16*	0
COc1ccc(NS(=O)(=O)c2cc(NC(=O)c3nc4nc(C)cc(C)n4n3)ccc2C)cc1	-1	3	12*	-1
COc1ccccc1Cc1c(-c2ccc(C)cc2)nc2ccc(Br)cn12	13	12	/	-2
O=C(Nc1cccc(Cl)c1Cl)c1cc(S(=O)(=O)NCCc2ccccc2)ccc1F	-6	1	18*	10
COc1ccc(S(=O)(=O)CCC(=O)O)cc1	-3	4	-1	1
O=C(N/N=C/c1ccc([N+](=O)[O-])cc1)c1ccc(COc2ccccc2-c2ccccc2)cc1	13	2	16*	44
SMILES	EBI2 block	SENP1 inh	NR3A LBD binder	MPTP inh
COc1ccc(C(=O)COC(=O)/C=C/c2ccccc2)cc1	-7	1	0	-2
CCN(CC)S(=O)(=O)c1ccc(NC(=S)Nc2ccccc2)cc1	-13	-1	1	5
O=C(N/C=C/c1ccccc1)c1ccccc1	-11	-1	-8	-1
COc1ccc(CNCC(O)COc2ccc(C(C)(C)c3ccccc3)cc2)cc1 (stereo unspecified)	5	-2	-6	6
C[C@H]1COC(=O)[C@H](Cc2ccc(F)cc2)C/C=C\C[C@H](CC(=O)NCCO)C(=O)N1	-5	3	-3	-1
C=CCSc1nc(-c2ccccc2)c2cc(Cl)ccc2n1	1	1	-1	2
COCCN(C(=O)COC(=O)c1ccccc1Nc1ccccc1)c1c(N)n(Cc2ccccc2)c(=O)[nH]c1=O	4	-6	19*	-2
COc1ccc(OC)c(S(=O)(=O)N2CCC(C(=O)NCCc3ccc(OC)c(OC)c3)CC2)c1	-9	-1	11*	0
CCN1CCN(C(c2ccc(OC)cc2)c2nnnn2Cc2ccc3c(c2)OCO3)CC1 (stereo unspecified)	-6	0	1	1
COc1ccc(Cl)cc1C(=O)Nc1ccc(S(=O)(=O)N2CCCC2)cc1	2	-3	20*	0
CC(=O)Nc1ccc(NC(=O)CCCc2ccccc2)cc1	-3	0	2	0
COc1cccc(OCc2cc(C(=O)NCc3ccccn3)no2)c1	2	-1	-2	-1
CCOC(=O)c1cnc2c(C)c(C)ccc2c1Nc1ccc(S(=O)(=O)Nc2ncccn2)cc1	8	-13	3	2
COC(=O)[C@]1(C)N[C@H](CN(C)C(=O)Nc2ccccc2)[C@@H]2C(=O)N(C)C(=O)[C@@H]21	-1	0	13*	-1
COc1ccc(NC(=O)CC(NCc2ccccn2)C(=O)O)cc1 (stereo unspecified)	-14	2	3	0
CCN(CC)c1ccc2c(Cl)c(Br)c(=O)oc2c1	54*	-24	-1	3
Oc1ccccc1C1NN=C(c2ccccc2)S1 (stereo unspecified)	6	-20	19*	2
CC(C)N(C(=O)CSc1nnc(NC(=O)c2ccco2)s1)C(C)C	1	3	-1	-1
COC(=O)c1ccc(NC(=O)CCN2CCN(Cc3ccccc3)CC2)cc1	-3	-1	2	-1
O=C(Cc1ccccc1Cl)N1CCN(c2ncccn2)CC1	5	0	12*	-1
COc1cccc(C(=O)c2ncc(C(F)(F)F)cc2Cl)c1	-2	-1	-1	-1
C#CCOCCOCCOCCNc1nc(N2CCN(C(=O)CCCCCCCCCCNC(=O)[C@@H](CCSC)n3cc(CCO)nn3)CC2)nc(N2CCN(C(=O)CCCCCCCCCCNC(=O)[C@H](CCSC)n3cc(CCO)nn3)CC2)n1	-8	0	-5	0
Cc1ccc(-c2c(C(=O)N/N=C/c3c[nH]c4ccccc34)nnn2-c2nonc2N)cc1	23	0	26*	0
CC(=O)n1cc(/C=N/NC(=O)c2ccc([N+](=O)[O-])cc2)c2ccccc21	4	3	21*	0
O=C(Nc1nc2c(F)cc(F)cc2s1)C1CC1	-5	-1	-1	-1
SMILES	EBI2 block	SENP1 inh	NR3A LBD binder	MPTP inh
COc1cc2c(cc1NC(=O)Nc1ccccc1)oc1ccccc12	13	2	16*	3
Cc1ccc(C(=O)Nc2ccc(C(=O)N/N=C/c3c[nH]c4ccccc34)cc2)cc1	9	-1	31*	0
O=C(COC(=O)c1ccc(CO)cc1)Nc1ccc(OC(F)F)cc1	1	-1	16*	0
Nc1cc(-c2ccc(Br)cc2)nc2cc(-c3ccccc3)nn12	13	-11	34*	3
Cc1ccc(NC(=S)N/N=C/c2c(C)[nH]c3ccccc23)cc1	12	44	22*	3
CC(C)=CCC[C@](C)(O)C1CC[C@]2(C)C1[C@H](O)CC1[C@@]3(C)CC[C@H](O[C@@H]4O[C@H](CO)[C@@H](O)[C@H](O)[C@H]4O[C@@H]4O[C@H](CO)[C@@H](O)[C@H](O)[C@H]4O)C(C)(C)C3CC[C@]12C (stereo partly specified)	-12	2	0	-3
COCCOc1ccc(C(F)(F)F)cc1NC(=O)COC(=O)C12CC3CC(CC(O)(C3)C1)C2	-3	0	26*	-3

Bioassay records (PubChem)
